Test results reported in article PMC10884431 (Heliyon, 2024).

Tests used:
[1] = tested on: alpha-glucosidase; conditions: from the lichen Parmotrema dilatatum; cited from earlier work
[2] = target: SARS-CoV-2 main protease (M^pro) (Severe acute respiratory syndrome coronavirus 2, UniProt P0DTD1); assay: M^pro inhibition assay; assay type: biochemical; conditions: read-out: SARS-CoV-2 M^pro inhibition percentage, reference at 1 μM
[3] = target: HIV-1 reverse transcriptase (Human immunodeficiency virus type 1 group M subtype B, UniProt P03366); assay: HIV-1 reverse transcriptase inhibition assay; assay type: biochemical; conditions: positive control at 1 μM
Procedure, shortened: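 Test compound in DMSO is added, then reverse transcriptase (25 nM solution), and the mix is held 30 min at room temperature. The reaction is stopped with EDTA, PicoGreen is added and endpoint fluorescence is read at 485/535 nm. % inhibition is taken against a DMSO control, minus an EDTA-pretreated blank. Nevirapine is the reference.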

[4] = tested on: macrophages; assay: Nitric oxide; assay type: cell-based; conditions: positive control at 5 μM
Procedure, shortened: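 NO production measured by absorbance at 540 nm on a microplate reader. The assay was run in triplicate and repeated in three independent experiments.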

COC(=O)c1c(C)c(Cc2c(O)c(Oc3c(C=O)c(O)cc(C)c3C(=O)OC)c3c(c2O)C(=O)O[C@@H]3O)c(O)c(C=O)c1O [parmetherines A]
Alpha-glucosidase inhibition (in words) [1]: strong

Cc1cccc(C)c1OCC(=O)N[C@@H](Cc1ccccc1)[C@@H](O)C[C@H](Cc1ccccc1)NC(=O)[C@H](C(C)C)N1CCCNC1=O [Lopinavir]
inhibition at 1 µM [2]: 47.7 ± 1.7%

COC(=O)c1c(C)c(Cc2c(O)c(Oc3c(C=O)c(O)cc(C)c3C(=O)OC)c3c(c2O)C(=O)O[C@@H]3OC)c(O)c(C=O)c1O [parmetherines B]
Alpha-glucosidase inhibition (in words) [1]: strong

Cc1ccnc2c1NC(=O)c1cccnc1N2C1CC1 [Nevirapine]
HIV-1 reverse transcriptase inhibition percentage [3]: 38.3 ± 2.5%

Cc1ccc(S(=O)(=O)/C=C/C#N)cc1 [Bay 11–7082]
% NO inhibition ±SD [4]: 72.5 ± 3.9%
% Cell viability ±SD ([4]; NO assay): 82.7 ± 5.3%
